Data set [1] is filed under the species Rattus norvegicus. Description: Genotoxicity in rat assessed as chromosomal aberration. The data set is classed as toxicity, organism-based. The settings on record: in vivo.
The nature of data set [2]: Oral bioavailability in dog. The data set is classed as ADME, organism-based, Canis lupus familiaris. The settings on record: in vivo.
Data set [3] is filed under the species Bos taurus. Description: Inhibition of LPS-induced plasminogen activator inhibitor-1 production in BCAEC assessed as relative inhibitory potency in BCAEC at 1 uM after 24 hrs by ELISA relative to T-686. The format is functional. A digest of the protocol:
(§1)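 Bovine endothelial cells (BCaEs, passages 8–9) grown to confluence in E'MEM with 10% FCS, then serum-starved 24 h. Compound added (10 µM […]; 1 µM LPS-induced, 2 µM TGF-β-induced) with or without LPS 1 µg/ml or TGF-β 0.3 ng/ml. After 24 h, conditioned medium cleared by centrifugation (3000 rpm, 10 min, 4 °C) and PAI-1 antigen measured by specific ELISA; activity expressed relative to T-686 reference.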
For orientation: ELISA stands for enzyme-linked immunosorbent assay.

The nature of data set [4]: Photostability assessed as compound remaining by HPLC analysis. The data set is classed as physicochemical. The procedure, abridged: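 Stock (100 µg/ml in acetonitrile) 0.1 ml mixed with 0.9 ml 0.1 N HCl; kept at room temperature 24 h under room light or foil-protected. Read-out as % compound remaining.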
For data set [5], the species on record is Bos taurus. Nature of the data set: Inhibition of TGF-beta-induced plasminogen activator inhibitor-1 production in BCAEC assessed as relative inhibitory potency in BCAEC at 2 uM after 24 hrs by ELISA relative to T-686. The data set is classed as functional. A digest of the protocol:
as §1

For data set [6], the species on record is Bos taurus. Description: Inhibition of LPS-induced plasminogen activator inhibitor-1 production assessed as relative inhibitory potency in BCAEC at 10 uM after 24 hrs by ELISA relative to T-686. The format is functional. A digest of the protocol:
as §1

Data set [7] is described as follows: Metabolic stability in dog blood assessed as compound remaining after 1 hr by HPLC analysis. The format is ADME, tissue-based, Canis lupus familiaris. The settings on record: read-out: Stability. The procedure, abridged: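 Stock (100 µg/ml in acetonitrile) diluted tenfold with saline; 0.3 ml added to 3 ml heparinized dog blood prewarmed to 37 °C and incubated at 37 °C. After 1 h plasma separated with diethyl ether by centrifugation and parent level determined by HPLC; reported as % remaining.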

Data set [8] is described as follows: Aqueous solubility in water. The format is physicochemical.
The nature of data set [9]: Therapeutic index, ratio of ED100 for increase in bleeding time in po dosed rat to ED50 for decrease in thrombus weight in po dosed rat venous thrombosis model. The data set is classed as organism-based. The settings on record: in vivo, read-out: TI. A digest of the protocol: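 ED100 for prolonged bleeding time (tail incision, oral, daily for 8 days) was divided by ED50 for thrombus weight reduction in the venous thrombosis model (oral, daily for 8 days; ligated vena cava, thromboplastin injected 2 h after the last dose, thrombus dry weight).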

The subject of data set [10] is Rattus norvegicus. Nature of the data set: Antithrombotic activity in po dosed rat venous thrombosis model assessed as decrease in thrombus weight administered QD for 8 consecutive days measured after 2 hrs of last dose. The format is functional. A digest of the protocol: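 Rats were dosed orally once daily for 8 days at 0.3, 1 and 3 mg/kg, with vehicle controls. They were anaesthetised with Nembutal 50 mg/kg ip, and all vena cava branches between the left renal vein and the bifurcation were ligated. 2 h after the last dose, 0.1 ml of 1:10 diluted rabbit brain thromboplastin was injected into the penile dorsal vein. Thrombus dry weight was measured.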

Data set [11] concerns Rattus norvegicus. Nature of the data set: Toxicity in po dosed rat assessed as increase in bleeding time administered QD for 8 consecutive days measured after 2 hrs of last dose by tail incision bleeding time test. The format is organism-based. The settings on record: in vivo. The procedure, abridged: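 Rats were dosed orally once daily for 8 days at 10, 30 and 100 mg/kg, with vehicle controls. Under Nembutal anaesthesia (50 mg/kg ip), 2 h after the last dose, a 2 mm deep incision was made 3.5 cm from the tail tip. Blood was blotted onto filter paper every 30 s, and bleeding time was taken as the time until no blood appeared.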

Data set [12] has as its system Rattus norvegicus. Nature of the data set: Toxicity in rat assessed as decrease in locomotor activity at 300 mg/kg, po. The settings on record: in vivo.
Data set [13] in a line: Inhibition of TGF-beta-induced plasminogen activator inhibitor-1 production in BCAEC after 24 hrs by ELISA. The data set is classed as functional, Bos taurus. The procedure, abridged:
(§2)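 BCaEs (passages 8–9) confluent in E'MEM/10% FCS, serum-starved 24 h, then exposed to compound with LPS (1 µg/ml) or TGF-β (0.3 ng/ml) for 24 h. Medium centrifuged at 3000 rpm, 10 min, 4 °C, and PAI-1 antigen quantified by specific ELISA.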

The nature of data set [14]: Inhibition of LPS-induced plasminogen activator inhibitor-1 production in BCAEC after 24 hrs by ELISA. The format is functional, Bos taurus. A digest of the protocol:
as §2

Data set [15] has as its system Rattus norvegicus. Nature of the data set: Antithrombotic activity in rat arterio-venous shunt model of thrombosis assessed as inhibition of thrombus formation at 10 mg/kg, po QD for 8 consecutive days measured after 2 hrs of last dose. The format is functional. The procedure, abridged: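 Rats given test article orally 10 mg/kg once daily for 8 days, controls vehicle. Under Nembutal (50 mg/kg ip), a saline-filled polyethylene tube holding silk thread was placed from the right carotid artery to the left jugular vein. Two hours after the last dose the clamp was released, blood perfused 30 min, and wet weight of thread-bound thrombus taken.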

For the compound `COC(=O)C(=C(/C)c1cc(OC)cc(OC)c1)/C(=C\c1ccncc1)C(N)=O.Cl`, the figures for the Activity result in the data set filed under Rattus norvegicus [1], in the data set listed under Bos taurus [3] and in the data set filed under Bos taurus [5] were “Toxic”, 1.5 and 1.1, respectively. Moreover, the bioavailability in data set [2] came to 78%. In addition, the Stability in data set [4] is 97%.
`COC(=O)C(=C/c1cc(OC)c(OC)c(OC)c1)/C(C(N)=O)=C(/C)c1ccccc1`: the Activity in the data set listed under Bos taurus [6] stood at 0.2.
Regarding `COC(=O)C(=C(/C)c1cc(OC)cc(OC)c1)/C(=C\c1ccccc1)C(=O)N1CCN(C)CC1`, the Activity in the data set filed under Bos taurus [3] and in the data set filed under Bos taurus [5] was 0.3 each time.
Consider `COC(=O)C(=C/c1cc(OC)c(OC)c(OC)c1)/C(C(N)=O)=C(\C)c1ccccc1`, for which the Activity in the data set filed under Bos taurus [6] was found to be 0.3.
Turning to `COc1cc(OC)cc(/C(C)=C2\C(=O)N(Cc3ccncc3)C(=O)\C2=C\c2ccccc2)c1.Cl`, the Activity result in the data set listed under Rattus norvegicus [1] is “Non-toxic”; in the data set filed under Bos taurus [3], 1.8; in the data set filed under Bos taurus [5], 1.4. Also, the remaining at 1 h in [7] is 60%. Moreover, the bioavailability in data set [2] worked out at 18%. For the same compound, the solubility in [8] stood at 111 µg/mL. Further, the Stability in data set [4] turned out to be 38%.
Turning to `COC(=O)C(=C(/C)c1cc(OC)cc(OC)c1)/C(=C\c1ccccc1)C(=O)NC1CCN(C)CC1`, the Activity was 0.8 in the data set filed under Bos taurus [3] and less than 0.1 in the data set filed under Bos taurus [5].
For `CC(=O)CC(c1ccccc1)c1c(O)c2ccccc2oc1=O` (configuration not stated) [WARFARIN], the selectivity ratio in data set [9] came to 2. In the data set with Rattus norvegicus [10], the ED50 came out at 0.1 mg/kg/day. In the data set with Rattus norvegicus [11], the ED100 amounted to 0.2 mg/kg/day.
For the compound `COC(=O)C(=C(/C)c1cc(OC)c(OC)c(OC)c1)/C(=C\c1ccccc1)C(N)=O`, the Activity entry in the data set listed under Rattus norvegicus [1] was “Non-toxic”; in the data set filed under Bos taurus [6], 1; in the data set filed under Bos taurus [3], 1.5; in the data set listed under Bos taurus [5], 0.7. Besides, the bioavailability in data set [2] came out at 9%. Also, the Stability in [4] was determined as 91%.
As for `COC(=O)C(=C/c1cc(OC)c(OC)c(OC)c1)/C(=C/c1ccccc1)C(N)=O`, the Activity in the data set listed under Bos taurus [6] came to 0.7.
As to `COC(=O)C(=C(/C)c1cc(OC)cc(OC)c1)/C(=C\c1ccccc1)C(=O)Nc1ccncc1.Cl`, the Activity result in the data set filed under Rattus norvegicus [1] was “Non-toxic”; with Rattus norvegicus [12], “Toxic”; in the data set listed under Bos taurus [3] it was 1.8; in the data set listed under Bos taurus [5], 1.1. Further, in [2], the bioavailability turned out to be 52%. The Stability in data set [4] is recorded as 85%.
Take `COc1cc(/C=C2/C(=O)NC(=O)/C2=C/c2ccccc2)cc(OC)c1OC`: the results for the IC50 in [13] and in [14] were 4300 nM and 900 nM, respectively. Moreover, in the data set listed under Rattus norvegicus [1], the Activity result is “Toxic”. In data set [2], this compound registered a bioavailability of 3%. For the same compound, the Stability in data set [4] turned out to be 12%.
Turning to `COC(=O)C(=C(/C)c1cc(OC)cc(OC)c1)/C(=C\c1ccccc1)C(=O)Nc1nnn[nH]1`, the Activity in the data set filed under Bos taurus [3] was found to be 0.1.
Turning to `COC(=O)C(=C\c1cc(OC)c(OC)c(OC)c1)/C(=C\c1ccccc1)C(N)=O`, the Activity in the data set listed under Bos taurus [6] turned out to be 0.7.
`COc1cc(OC)cc(/C(C)=C2\C(=O)N(Cc3cccnc3)C(=O)\C2=C\c2ccccc2)c1.Cl`: the remaining at 1 h in data set [7] worked out at 65%. This compound also yielded a solubility in data set [8] of 38 µg/mL. Moreover, the Activity in the data set filed under Bos taurus [3] worked out at 1; in the data set listed under Bos taurus [5], 1.4. The Stability in [4] came out at 47%.
For the compound `COC(=O)C(=C/c1cc(OC)c(OC)c(OC)c1)/C(=C\c1ccccc1)C(N)=O`, the Activity in the data set listed under Bos taurus [6] stood at 0.9.
In the case of `COC(=O)C(=C(/C)c1cc(OC)cc(OC)c1)/C(=C\c1ccccc1)C(=O)Nn1cnnc1`, in the data set filed under Bos taurus [3], the Activity worked out at 0.6.
With `COC(=O)C(=C(/C)c1cc(OC)cc(OC)c1)/C(=C\c1ccccc1)C(=O)Nc1cccc2cccnc12`, the Activity in the data set listed under Bos taurus [3] came to 0.4.
Consider `COC(=O)C(/C(=C\c1ccccc1)C(N)=O)=C(\C)c1cc(OC)c(OC)c(OC)c1`, for which the Activity in the data set listed under Bos taurus [6] was determined as 0.3.
`COC(=O)C(=C(/C)c1cc(OC)cc(OC)c1)/C(=C\c1ccccc1)C(=O)NN1CCN(C)CC1.Cl`: the selectivity ratio in [9] was more than 125. For the same compound, the Activity result in the data set filed under Rattus norvegicus [1] is “Non-toxic”; with Rattus norvegicus [12], “Non-toxic”; in the data set listed under Bos taurus [3] it was 1.5; in the data set filed under Bos taurus [5], 0.9. Also, in the data set on Rattus norvegicus [15], the inhibition in vivo at 10 mg/kg is 22%. Further, the bioavailability in data set [2] stood at 49%. Further, the ED50 in the data set on Rattus norvegicus [10] is 0.8 mg/kg/day. Further, the solubility in data set [8] was more than 4000 µg/mL. Further, in the data set on Rattus norvegicus [11], the ED100 is more than 100 mg/kg/day. For the same compound, the Stability in data set [4] came out at 91%.
In the case of `COC(=O)C(=C(/C)c1cc(OC)cc(OC)c1)/C(=C\c1ccccc1)C(=O)NN1CC[N+](C)([O-])CC1`, in the data set listed under Bos taurus [3], the Activity was 0.2.
On to `COC(=O)C(=C(/C)c1cc(OC)cc(OC)c1)/C(=C\c1ccccc1)C(=O)NCc1cccnc1.Cl`, for which the Activity result in the data set filed under Rattus norvegicus [1] was “Non-toxic”; in the data set with Rattus norvegicus [12], “Toxic”; in the data set listed under Bos taurus [3], 1.3; in the data set listed under Bos taurus [5] it was 1.8. For the same compound, in data set [2], the bioavailability was determined as 21%. Further, the Stability in data set [4] worked out at 90%.
Take `COC(=O)C(=C(/C)c1cc(OC)cc(OC)c1)/C(=C\c1ccccc1)C(=O)Nc1ncccn1`: the Activity in the data set listed under Bos taurus [3] was found to be 0.1.
For `COC(=O)C(=C(/C)c1cc(OC)cc(OC)c1)/C(=C\c1ccccc1)C(=O)O`, the Activity in the data set listed under Bos taurus [3] is 0.4; in the data set filed under Bos taurus [5] it was 0.3.
Take `COC(=O)C(=C(/C)c1cc(OC)cc(OC)c1)/C(=C\c1ccccc1)C(=O)NCc1ccncc1.Cl`: the Activity result in the data set filed under Rattus norvegicus [1] is “Toxic”; in the data set listed under Bos taurus [3] it was 2.1; in the data set listed under Bos taurus [5] it was 1.9. Also, the bioavailability in data set [2] came out at 28%. In data set [4], the Stability turned out to be 96%.
As to `COC(=O)C(=C(/C)c1cc(OC)cc(OC)c1)/C(=C\c1cccnc1)C(N)=O`, the Activity in the data set filed under Bos taurus [3] was 0.8; in the data set listed under Bos taurus [5], 1.2.
`COC(=O)C(=C(/C)c1cc(OC)cc(OC)c1)/C(=C\c1ccccc1)C(=O)Nc1cccnc1.Cl` returned a bioavailability in [2] of 17%. For the same compound, the figures for the Activity in the data set listed under Bos taurus [3] and in the data set listed under Bos taurus [5] were 2.2 and 1.1, respectively. Also, in data set [4], the Stability is listed as 88%.

By bioavailability is commonly meant dose-corrected exposure relative to a reference, in per cent. Broadly, the solubility is how much of the substance goes into solution per volume. By ED50 is commonly meant the dose at which the effect has come halfway, by size or by number of responders. The term IC50 denotes the concentration that inhibits the measured activity by half. The low end stands for inhibition by little substance, the high end for a need for much substance. A word on the inhibition in vivo: it is the relative decrease from the control value, in per cent.

Values taken from ChEMBL document CHEMBL1157557, “Synthesis and evaluation of 1,4-diphenylbutadiene derivatives as inhibitors of plasminogen activator inhibitor-1 (PAI-1) production” (Bioorg Med Chem, 2010).
